# From ChEMBL document CHEMBL1129536, “Nucleoside analogs. 14. The synthesis of antitumor activity in mice of molecular combinations of 5-fluorouracil and N-(2-Chloroethyl)-N-nitrosourea moieties separated by a three-carbon chain” (1996)
# Tests used:
# MAC15A [1] = assay: Antitumor effect against MAC15A Tumors was determined by the percent of median survival times of treated animals to median survival times of control animals by arachis oil at dose 300 mg/kg; conditions: Mus musculus
# MAC13 [2] = assay: Antitumor effect against MAC13 Tumors was determined by no. deaths/treated of mice by arachis oil at dose 200 mg/kg; no of deaths/treated 0/5; assay type: functional, Mus musculus
# Mus musculus [3] = assay: Antitumor effect against Colon 38 Adenocarcinoma was determined by the percent of median tumor volume of treated animals to median tumor volume of control animals by saline/Tween 80(9/1) at dose 100 mg/kg; assay type: functional
# Outline: (§1)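 Colon 38 adenocarcinoma, serially maintained in C57Bl/6 mice, was implanted as 3 mm × 3 mm fragments sc in B6D2F1 mice (19-22 g) on day 0. Compounds were made fresh on the day of injection, either dissolved in saline (0.9% NaCl) or suspended in saline with Tween 80 […], and given ip. T/C was the median tumor volume of treated over untreated controls; T/C <42% counted as activity.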
# MAC13 [4] = assay: Antitumor effect against MAC13 Tumors was determined by the percent of mean weight of treated tumors to mean weight of control tumors by arachis oil at dose 200 mg/kg; assay type: functional, Mus musculus
# Outline: (§2)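 MAC 13 tumors were grown in mice. Two days after transplantation, at about 2 mm³, mice were allocated by restricted randomization. Compounds were made up fresh and given ip at 0.1 mL/10 g body weight. Tumor weight was measured 21 days later, and T/C % was the mean treated tumor weight over the mean control weight; deaths among treated mice were recorded.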
# MAC13 [5] = assay: Antitumor effect against MAC13 Tumors was determined by no. deaths/treated of mice by 10% DMSO/arachis oil at dose 100 mg/kg; no of deaths/treated 0/5; assay type: functional, Mus musculus
# MAC15A [6] = assay: Antitumor effect against MAC15A Tumors was determined by the percent of median survival times of treated animals to median survival times of control animals by 10% DMSO/arachis oil at dose 100 mg/kg; conditions: Mus musculus
# MAC13 [7] = assay: Antitumor effect against MAC13 Tumors was determined by the percent of mean weight of treated tumors to mean weight of control tumors by 10% DMSO/arachis oil at dose 100 mg/kg; assay type: functional, Mus musculus
# Outline: as §2
# MAC13 [8] = assay: Antitumor effect against MAC13 Tumors was determined by the percent of mean weight of treated tumors to mean weight of control tumors by 10% ethanol/arachis oil at dose 20 mg/kg; assay type: functional, Mus musculus
# Outline: as §2
# MAC13 [9] = assay: Antitumor effect against MAC13 Tumors was determined by no. deaths/treated of mice by 10% ethanol/arachis oil at dose 20 mg/kg; no of deaths/treated 0/5; assay type: functional, Mus musculus
# MAC15A [10] = assay: Antitumor effect against MAC15A Tumors was determined by the percent of median survival times of treated animals to median survival times of control animals by saline at dose 20 mg/kg; conditions: Mus musculus
# Mus musculus [11] = assay: Antitumor effect against Colon 38 Adenocarcinoma was determined by the percent of median tumor volume of treated animals to median tumor volume of control animals by saline at dose 100 mg/kg; assay type: functional
# Outline: as §1
# MAC13 [12] = assay: Antitumor effect against MAC13 Tumors was determined by the percent of mean weight of treated tumors to mean weight of control tumors by arachis oil at dose 135 mg/kg; assay type: functional, Mus musculus
# Outline: as §2
# [13] = Antitumor effect against MCa Mammary Carcinoma was determined by the percent of median survival times of treated animals to median survival times of control animals by 10%DMSO/water at dose 80 mg/kg; assay type: functional, Mus musculus
# MAC15A [14] = assay: Antitumor effect against MAC15A Tumors was determined by the percent of median survival times of treated animals to median survival times of control animals by arachis oil at dose 90 mg/kg; conditions: Mus musculus
# MAC13 [15] = assay: Antitumor effect against MAC13 Tumors was determined by no. deaths/treated of mice by arachis oil at dose 135 mg/kg; no of deaths/treated 0/5; assay type: functional, Mus musculus
# MAC13 [16] = assay: Antitumor effect against MAC13 Tumors was determined by no. deaths/treated of mice by arachis oil at dose 31.25 mg/kg; no of deaths/treated 0/10; assay type: functional, Mus musculus
# [17] = Antitumor effect against MCa Mammary Carcinoma was determined by the percent of median survival times of treated animals to median survival times of control animals by 10%DMSO/water at dose 60 mg/kg; assay type: functional, Mus musculus
# MAC15A [18] = assay: Antitumor effect against MAC15A Tumors was determined by the percent of median survival times of treated animals to median survival times of control animals by arachis oil at dose 62.5 mg/kg; conditions: Mus musculus
# MAC13 [19] = assay: Antitumor effect against MAC13 Tumors was determined by the percent of mean weight of treated tumors to mean weight of control tumors by arachis oil at dose 31.25 mg/kg; assay type: functional, Mus musculus
# MAC13 [20] = assay: Antitumor effect against MAC13 Tumors was determined by the percent of mean weight of treated tumors to mean weight of control tumors by arachis oil at dose 50 mg/kg; assay type: functional, Mus musculus
# MAC13 [21] = assay: Antitumor effect against MAC13 Tumors was determined by no. deaths/treated of mice by arachis oil at dose 50 mg/kg; no of deaths/treated 0/5; assay type: functional, Mus musculus
# [22] = Antitumor effect against MCa Mammary Carcinoma was determined by the percent of median survival times of treated animals to median survival times of control animals by 10%DMSO/water at dose 100 mg/kg; assay type: functional, Mus musculus
# MAC15A [23] = assay: Antitumor effect against MAC15A Tumors was determined by the percent of median survival times of treated animals to median survival times of control animals by arachis oil at dose 50 mg/kg; conditions: Mus musculus
# Mus musculus [24] = assay: Antitumor effect against Colon 38 Adenocarcinoma was determined by the percent of median tumor volume of treated animals to median tumor volume of control animals by saline at dose 50 mg/kg; assay type: functional
# MAC15A [25] = assay: Antitumor effect against MAC15A Tumors was determined by the percent of median survival times of treated animals to median survival times of control animals by arachis oil at dose 100 mg/kg; conditions: Mus musculus
# MAC15A [26] = assay: Antitumor effect against MAC15A Tumors was determined by the percent of median survival times of treated animals to median survival times of control animals by 10% DMSO/arachis oil at dose 200 mg/kg; conditions: Mus musculus
# Mus musculus [27] = assay: Antitumor effect against Colon 38 Adenocarcinoma was determined by the percent of median tumor volume of treated animals to median tumor volume of control animals by saline/Tween 80(9/1)at dose 100 mg/kg; assay type: functional
# Outline: as §1
# MAC13 [28] = assay: Antitumor effect against MAC13 Tumors was determined by no. deaths/treated of mice by arachis oil at dose 150 mg/kg; no of deaths/treated 0/5; assay type: functional, Mus musculus
# MAC13 [29] = assay: Antitumor effect against MAC13 Tumors was determined by the percent of mean weight of treated tumors to mean weight of control tumors by arachis oil at dose 150 mg/kg; assay type: functional, Mus musculus
# Outline: as §2
# MAC13 [30] = assay: Antitumor effect against MAC13 Tumors was determined by no. deaths/treated of mice by 10% ethanol/arachis oil at dose 100 mg/kg; no of deaths/treated 0/5; assay type: functional, Mus musculus
# [31] = Antitumor effect against MCa Mammary Carcinoma was determined by the percent of median survival times of treated animals to median survival times of control animals by 10%DMSO/water at dose 150 mg/kg; assay type: functional, Mus musculus
# MAC15A [32] = assay: Antitumor effect against MAC15A Tumors was determined by the percent of median survival times of treated animals to median survival times of control animals by 10% ethanol/arachis oil at dose 100 mg/kg; conditions: Mus musculus
# MAC13 [33] = assay: Antitumor effect against MAC13 Tumors was determined by the percent of mean weight of treated tumors to mean weight of control tumors by 10% ethanol/arachis oilat dose 100 mg/kg; assay type: functional, Mus musculus
# Outline: as §2
# Mus musculus [34] = assay: Antitumor effect against Colon 38 Adenocarcinoma was determined by the percent of median tumor volume of treated animals to median tumor volume of control animals by saline/Tween 80(9/1) at dose 50 mg/kg; assay type: functional
# Outline: as §1
# MAC13 [35] = assay: Antitumor effect against MAC13 Tumors was determined by no. deaths/treated of mice by arachis oil at dose 100 mg/kg; no of deaths/treated 0/5; assay type: functional, Mus musculus
# MAC13 [36] = assay: Antitumor effect against MAC13 Tumors was determined by the percent of mean weight of treated tumors to mean weight of control tumors by arachis oil at dose 100 mg/kg; assay type: functional, Mus musculus
# Outline: as §2
# MAC13 [37] = assay: Antitumor effect against MAC13 Tumors was determined by no. deaths/treated of mice by arachis oil at dose 200 mg/kg; no of deaths/treated 0/10; assay type: functional, Mus musculus
# MAC15A [38] = assay: Antitumor effect against MAC15A Tumors was determined by the percent of median survival times of treated animals to median survival times of control animals by arachis oil at dose 200 mg/kg; conditions: Mus musculus
smiles,measurement,setting,value
CC(C)(C)OC(CCNC(=O)N(CCCl)N=O)n1cc(F)c(=O)[nH]c1=O (stereo not given),T/C,MAC15A [1],280%
same,No. deaths/treated,MAC13 [2],0
same,T/C,Mus musculus [3],42%
same,T/C,MAC13 [4],1%
O=NN(CCCl)C(=O)NCCC(n1cc(F)c(=O)[nH]c1=O)n1c(=O)[nH]cc(F)c1=O (stereo not given),No. deaths/treated,MAC13 [5],0
same,T/C,MAC15A [6],182%
same,T/C,MAC13 [7],87%
CC1CCC(NC(=O)N(CCCl)N=O)CC1 (stereo not given) [SEMUSTINE],T/C,MAC13 [8],8%
same,No. deaths/treated,MAC13 [9],0
same,T/C,MAC15A [10],154%
CSC(CCNC(=O)N(CCCl)N=O)n1cc(F)c(=O)[nH]c1=O (stereo not given),T/C,Mus musculus [11],63%
same,T/C,MAC13 [12],0%
same,T/C,[13],195%
same,T/C,MAC15A [14],200%
same,No. deaths/treated,MAC13 [15],0
CSC(CNC(=O)N(CCCl)N=O)n1cc(F)c(=O)[nH]c1=O (stereo not given),T/C,Mus musculus [11],0%
same,No. deaths/treated,MAC13 [16],0
same,T/C,[17],189%
same,T/C,MAC15A [18],156%
same,T/C,MAC13 [19],122%
COC(CNC(=O)N(CCCl)N=O)n1cc(F)c(=O)[nH]c1=O (stereo not given),T/C,Mus musculus [11],38%
same,T/C,MAC13 [20],7%
same,No. deaths/treated,MAC13 [21],0
same,T/C,[22],311%
same,T/C,MAC15A [23],200%
COC(CNC(=O)N(CCCl)N=O)n1c(=O)[nH]cc(F)c1=O (stereo not given),T/C,MAC13 [20],11%
same,No. deaths/treated,MAC13 [21],0
same,T/C,Mus musculus [24],17%
same,T/C,MAC15A [25],>850%
O=NN(CCCl)C(=O)NCCC(SCC(=O)O)n1cc(F)c(=O)[nH]c1=O (stereo not given),No. deaths/treated,MAC13 [2],0
same,T/C,MAC15A [26],275%
same,T/C,Mus musculus [27],0%
same,T/C,MAC13 [4],31%
COC(CCNC(=O)N(CCCl)N=O)n1cc(F)c(=O)[nH]c1=O (stereo not given),T/C,Mus musculus [11],47%
same,No. deaths/treated,MAC13 [28],0
same,T/C,MAC13 [29],0.8%
same,T/C,MAC15A [25],233%
COC(CCNC(=O)N(CCCl)N=O)n1c(=O)[nH]cc(F)c1=O (stereo not given),No. deaths/treated,MAC13 [5],0
same,T/C,MAC15A [6],360%
same,T/C,MAC13 [7],1%
O=NN(CCCl)C(=O)NCCC(OCCO)n1cc(F)c(=O)[nH]c1=O (stereo not given),No. deaths/treated,MAC13 [30],0
same,T/C,[31],168%
same,T/C,MAC15A [32],233%
same,T/C,MAC13 [33],23%
COC(CCNC(=O)N(CCCl)N=O)n1c(=O)cc[nH]c1=O (stereo not given),No. deaths/treated,MAC13 [5],0
same,T/C,MAC15A [6],200%
same,T/C,MAC13 [7],43%
O=NN(CCCl)C(=O)NCCOC(CCO)n1cc(F)c(=O)[nH]c1=O (stereo not given),T/C,Mus musculus [34],68%
same,No. deaths/treated,MAC13 [35],0
same,T/C,MAC13 [36],27%
same,T/C,MAC15A [25],136%
O=NN(CCCl)C(=O)NCCOC(CCNC(=O)c1ccccc1C(=O)O)n1cc(F)c(=O)[nH]c1=O (stereo not given),No. deaths/treated,MAC13 [37],0
same,T/C,[22],121%
same,T/C,MAC13 [4],103%
same,T/C,MAC15A [38],148%
